According to ChEMBL document CHEMBL5104225, “Synthesis and structure-activity relationship studies of N-terminal analogues of the lipopeptide antibiotics brevicidine and laterocidine” (RSC Med Chem, 2022):
≈ marks a conversion by molar mass, not a printed value. Bridge positions count the residues as written; N and C are the ends. Square brackets hold non-standard residues; d marks the D form. Peptide text beside a SMILES is read from it. * marks the point of attachment. ξ: configuration not given here. Octanoyl(7-Me) = CC(C)CCCCCC(=O)*; Palmitoyl = CCCCCCCCCCCCCCCC(=O)*; Hexanoyl(4ξ-Me) = CCC(C)CCC(=O)*; Myristoyl = CCCCCCCCCCCCCC(=O)*; Lauroyl = CCCCCCCCCCCC(=O)*; Decanoyl = CCCCCCCCCC(=O)*; dOrn = NCCC[C@@H](N)C(=O)O; Octanoyl = CCCCCCCC(=O)*; Orn = NCCC[C@H](N)C(=O)O; Hexanoyl = CCCCCC(=O)*

Legend:
Type in all cases: functional
Escherichia coli [1] = assay: Antibacterial activity against Escherichia coli ATCC 25922 assessed as inhibition of bacterial growth incubated for 18 hrs by CLSI protocol based method
Summary of the method: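 Broth microdilution MIC. Strain streaked from glycerol stock on sheep blood agar (16 h, 37 °C); a colony was grown in TSB at 37 °C, 220 rpm, to OD600 about 0.5. Cells were diluted in MHB to 2×10^5 CFU/mL and added 1:1 to serial dilutions in MHB in polypropylene plates.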

Escherichia coli [2] = assay: Antibacterial activity against colistin-resistant Escherichia coli ATCC 25922 carrying MCR-1 gene assessed as inhibition of bacterial growth incubated for 18 hrs by CLSI protocol based method
Summary of the method: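 Broth microdilution MIC. MCR-1 strain grown from glycerol stock in TSB with kanamycin (16 h, 37 °C, 220 rpm), diluted 100-fold in the same medium and grown to OD600 about 0.5. Cells were diluted in MHB to 2×10^5 CFU/mL and added 1:1 to serial dilutions in MHB. Incubated 18 h, 37 °C, 600 rpm; visual lowest no-growth concentration; three technical replicates.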

Klebsiella pneumoniae = assay: Antibacterial activity against Klebsiella pneumoniae ATCC 13883 assessed as inhibition of bacterial growth incubated for 18 hrs by CLSI protocol based method
Summary of the method: (§1)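 Single colonies from blood agar (16 h, 37 °C) grown in TSB at 37 °C, 220 rpm to OD600 ~0.5, then diluted in MHB to 2×10^5 CFU/mL. Mixed with serial MHB dilutions of DMSO stocks in polypropylene plates, sealed, and incubated 18 h at 37 °C, 600 rpm. MIC was taken as the lowest concentration with no visible growth; three technical replicates.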

Acinetobacter baumannii = assay: Antibacterial activity against Acinetobacter baumannii ATCC 17961 assessed as inhibition of bacterial growth incubated for 18 hrs by CLSI protocol based method; summary of the method: as §1
Pseudomonas aeruginosa = assay: Antibacterial activity against Pseudomonas aeruginosa PAO1 assessed as inhibition of bacterial growth incubated for 18 hrs by CLSI protocol based method; summary of the method: as §1
Staphylococcus aureus = assay: Antibacterial activity against Staphylococcus aureus USA300 assessed as inhibition of bacterial growth incubated for 18 hrs by CLSI protocol based method; summary of the method: as §1

Row | Compound | MIC (Escherichia coli [1]) [µg/mL] | MIC (Escherichia coli [2]) [µg/mL] | MIC (Klebsiella pneumoniae) [µg/mL] | MIC (Acinetobacter baumannii) [µg/mL] | MIC (Pseudomonas aeruginosa) [µg/mL] | MIC (Staphylococcus aureus) [µg/mL]
1 | COLISTIN | 0.5 | 8 | 0.5 | < 0.25 | 4 | > 32
2 | CCCCCCCCCCCCCC(=O)N[C@H](CC(N)=O)C(=O)N[C@H](Cc1ccc(O)cc1)C(=O)N[C@H](Cc1c[nH]c2ccccc12)C(=O)N[C@H](CCCN)C(=O)N[C@@H](CCCN)C(=O)NCC(=O)N[C@H](CCCN)C(=O)N[C@@H](Cc1c[nH]c2ccccc12)C(=O)N[C@@H]1C(=O)N[C@@H]([C@@H](C)CC)C(=O)NCC(=O)N[C@@H](CO)C(=O)O[C@@H]1C (Myristoyl-[dN][dY][dW][dOrn][Orn]G[dOrn]WTIGS; ester 9-C) | 16 (≈ 9.89 µM) | 16 (≈ 9.89 µM) | 32 (≈ 19.8 µM) | 4 (≈ 2.47 µM) | 32 (≈ 19.8 µM) | > 32
3 | CCCCCCCCCC(=O)N[C@H](CO)C(=O)N[C@H](Cc1ccc(O)cc1)C(=O)N[C@H](Cc1c[nH]c2ccccc12)C(=O)N[C@H](CCCN)C(=O)N[C@@H](CCCN)C(=O)NCC(=O)N[C@H](CCCN)C(=O)N[C@@H](Cc1c[nH]c2ccccc12)C(=O)N[C@@H]1C(=O)N[C@@H]([C@@H](C)CC)C(=O)N[C@@H](CC(N)=O)C(=O)NCC(=O)NCC(=O)O[C@@H]1C (Decanoyl-[dS][dY][dW][dOrn][Orn]G[dOrn]WTINGG; ester 9-C) | 2 (≈ 1.24 µM) | 2 (≈ 1.24 µM) | 2 (≈ 1.24 µM) | 2 (≈ 1.24 µM) | 2 (≈ 1.24 µM) | > 32
4 | CCCCCC(=O)N[C@H](CC(N)=O)C(=O)N[C@H](Cc1ccc(O)cc1)C(=O)N[C@H](Cc1c[nH]c2ccccc12)C(=O)N[C@H](CCCN)C(=O)N[C@@H](CCCN)C(=O)NCC(=O)N[C@H](CCCN)C(=O)N[C@@H](Cc1c[nH]c2ccccc12)C(=O)N[C@@H]1C(=O)N[C@@H]([C@@H](C)CC)C(=O)NCC(=O)N[C@@H](CO)C(=O)O[C@@H]1C (Hexanoyl-[dN][dY][dW][dOrn][Orn]G[dOrn]WTIGS; ester 9-C) | 8 (≈ 5.31 µM) | 8 (≈ 5.31 µM) | 4 (≈ 2.66 µM) | 16 (≈ 10.6 µM) | > 32 | > 32
5 | CCCCCCCCCCCC(=O)N[C@H](CO)C(=O)N[C@H](Cc1ccc(O)cc1)C(=O)N[C@H](Cc1c[nH]c2ccccc12)C(=O)N[C@H](CCCN)C(=O)N[C@@H](CCCN)C(=O)NCC(=O)N[C@H](CCCN)C(=O)N[C@@H](Cc1c[nH]c2ccccc12)C(=O)N[C@@H]1C(=O)N[C@@H]([C@@H](C)CC)C(=O)N[C@@H](CC(N)=O)C(=O)NCC(=O)NCC(=O)O[C@@H]1C (Lauroyl-[dS][dY][dW][dOrn][Orn]G[dOrn]WTINGG; ester 9-C) | 4 (≈ 2.43 µM) | 4 (≈ 2.43 µM) | 8 (≈ 4.86 µM) | 2 (≈ 1.21 µM) | 8 (≈ 4.86 µM) | 32 (≈ 19.4 µM)
6 | CCCCCCCC(=O)N[C@H](CC(N)=O)C(=O)N[C@H](Cc1ccc(O)cc1)C(=O)N[C@H](Cc1c[nH]c2ccccc12)C(=O)N[C@H](CCCN)C(=O)N[C@@H](CCCN)C(=O)NCC(=O)N[C@H](CCCN)C(=O)N[C@@H](Cc1c[nH]c2ccccc12)C(=O)N[C@@H]1C(=O)N[C@@H]([C@@H](C)CC)C(=O)NCC(=O)N[C@@H](CO)C(=O)O[C@@H]1C (Octanoyl-[dN][dY][dW][dOrn][Orn]G[dOrn]WTIGS; ester 9-C) | 16 (≈ 10.4 µM) | 16 (≈ 10.4 µM) | 16 (≈ 10.4 µM) | 16 (≈ 10.4 µM) | 8 (≈ 5.22 µM) | > 32
7 | CCC(C)CCC(=O)N[C@H](CC(N)=O)C(=O)N[C@H](Cc1ccc(O)cc1)C(=O)N[C@H](Cc1c[nH]c2ccccc12)C(=O)N[C@H](CCCN)C(=O)N[C@@H](CCCN)C(=O)NCC(=O)N[C@H](CCCN)C(=O)N[C@@H](Cc1c[nH]c2ccccc12)C(=O)N[C@@H]1C(=O)N[C@@H]([C@@H](C)CC)C(=O)NCC(=O)N[C@@H](CO)C(=O)O[C@@H]1C (stereo partly drawn) ({Hexanoyl(4ξ-Me)}-[dN][dY][dW][dOrn][Orn]G[dOrn]WTIGS; ester 9-C) | 4 (≈ 2.63 µM) | 4 (≈ 2.63 µM) | 2 (≈ 1.32 µM) | 4 (≈ 2.63 µM) | 8 (≈ 5.26 µM) | > 32
8 | CC[C@H](C)[C@@H]1NC(=O)[C@@H](NC(=O)[C@H](Cc2c[nH]c3ccccc23)NC(=O)[C@@H](CCCN)NC(=O)CNC(=O)[C@H](CCCN)NC(=O)[C@@H](CCCN)NC(=O)[C@@H](Cc2c[nH]c3ccccc23)NC(=O)[C@@H](Cc2ccc(O)cc2)NC(=O)[C@@H](CO)NC(C)=O)[C@@H](C)OC(=O)CNC(=O)CNC(=O)[C@H](CC(N)=O)NC1=O (Ac-[dS][dY][dW][dOrn][Orn]G[dOrn]WTINGG; ester 9-C) | > 32 | – | > 32 | > 32 | 16 (≈ 10.6 µM) | > 32
9 | CC[C@H](C)[C@@H]1NC(=O)[C@@H](NC(=O)[C@H](Cc2c[nH]c3ccccc23)NC(=O)[C@@H](CCCN)NC(=O)CNC(=O)[C@H](CCCN)NC(=O)[C@@H](CCCN)NC(=O)[C@@H](Cc2c[nH]c3ccccc23)NC(=O)[C@@H](Cc2ccc(O)cc2)NC(=O)[C@@H](CO)NC(=O)CCCCCC(C)C)[C@@H](C)OC(=O)CNC(=O)CNC(=O)[C@H](CC(N)=O)NC1=O ({Octanoyl(7-Me)}-[dS][dY][dW][dOrn][Orn]G[dOrn]WTINGG; ester 9-C) | 2 (≈ 1.25 µM) | 2 (≈ 1.25 µM) | 2 (≈ 1.25 µM) | 2 (≈ 1.25 µM) | 4 (≈ 2.49 µM) | > 32
10 | CC[C@H](C)[C@@H]1NC(=O)[C@@H](NC(=O)[C@H](Cc2c[nH]c3ccccc23)NC(=O)[C@@H](CCCN)NC(=O)CNC(=O)[C@H](CCCN)NC(=O)[C@@H](CCCN)NC(=O)[C@@H](Cc2c[nH]c3ccccc23)NC(=O)[C@@H](Cc2ccc(O)cc2)NC(=O)[C@@H](CC(N)=O)NC(C)=O)[C@@H](C)OC(=O)[C@H](CO)NC(=O)CNC1=O (Ac-[dN][dY][dW][dOrn][Orn]G[dOrn]WTIGS; ester 9-C) | > 32 | – | > 32 | > 32 | 8 (≈ 5.52 µM) | > 32
11 | CCCCCCCCCCCCCCCC(=O)N[C@H](CC(N)=O)C(=O)N[C@H](Cc1ccc(O)cc1)C(=O)N[C@H](Cc1c[nH]c2ccccc12)C(=O)N[C@H](CCCN)C(=O)N[C@@H](CCCN)C(=O)NCC(=O)N[C@H](CCCN)C(=O)N[C@@H](Cc1c[nH]c2ccccc12)C(=O)N[C@@H]1C(=O)N[C@@H]([C@@H](C)CC)C(=O)NCC(=O)N[C@@H](CO)C(=O)O[C@@H]1C (Palmitoyl-[dN][dY][dW][dOrn][Orn]G[dOrn]WTIGS; ester 9-C) | > 32 | – | > 32 | 32 (≈ 19.4 µM) | > 32 | > 32
12 | CC[C@H](C)[C@@H]1NC(=O)[C@@H](NC(=O)[C@H](Cc2c[nH]c3ccccc23)NC(=O)[C@@H](CCCN)NC(=O)CNC(=O)[C@H](CCCN)NC(=O)[C@@H](CCCN)NC(=O)[C@@H](Cc2c[nH]c3ccccc23)NC(=O)[C@@H](Cc2ccc(O)cc2)NC(=O)[C@H](N)CC(N)=O)[C@@H](C)OC(=O)[C@H](CO)NC(=O)CNC1=O | > 32 | – | > 32 | > 32 | 16 (≈ 11.4 µM) | > 32
13 | CC[C@H](C)[C@@H]1NC(=O)[C@@H](NC(=O)[C@H](Cc2c[nH]c3ccccc23)NC(=O)[C@@H](CCCN)NC(=O)CNC(=O)[C@H](CCCN)NC(=O)[C@@H](CCCN)NC(=O)[C@@H](Cc2c[nH]c3ccccc23)NC(=O)[C@@H](Cc2ccc(O)cc2)NC(=O)[C@H](N)CO)[C@@H](C)OC(=O)CNC(=O)CNC(=O)[C@H](CC(N)=O)NC1=O (H-[dS][dY][dW][dOrn][Orn]G[dOrn]WTINGG; ester 9-C) | > 32 | – | > 32 | > 32 | > 32 | > 32
